Among the data in ChEMBL document CHEMBL1134902, “Quinoline-3-carbothioamides and related compounds as novel immunomodulating agents” (2002) are inhibition in vivo values, retold here.

A word on the inhibition in vivo: it is the relative decrease from the control value, in per cent.

Format in all cases: functional
The subject of assay [1] is Mus musculus. The assay is described as follows: Activity expressed as percent inhibition of anti-TNP IgM level in TNP-LPS immunized mice, at a dose of 10 mg/kg perorally. Conditions: route oral. In short, it runs like this:
(§1)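 Female (C57BL/6 × DBA/2)F1 mice, 6 weeks old, immunized i.v. with TNP-LPS on day 0, then randomized (7/group). Compound given orally on days 0 and 1. Serum taken on day 4 and anti-TNP IgM measured by ELISA. Result given as % inhibition of IgM level versus control, with significance by Student's t-test.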

In assay [2] the test system is Mus musculus. The assay can be described thus: Antinephritic activity against Graft-Versus-Host Disease (GVHD) induced (C57BL/6DBA/2)F1 mice at a dose of 32 mg/kg administered perorally. Conditions: route oral. In short, it runs like this: (§2)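 Chronic GVHD induced in 6-week-old female (C57BL/6 × DBA/2)F1 mice by two injections of DBA/2 spleen cells (5 × 10⁷ each), given 5 days apart. Oral dosing once daily for 8 weeks, starting 3 days after the second injection. Urinary albumin measured after the last dose by single radial immunodiffusion with rabbit anti-mouse albumin antiserum. 10 mice/group; % inhibition of proteinuria; Student's t-test.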

The subject of assay [3] is Mus musculus. The assay is described as follows: Activity was expressed as percent inhibition of anti-TNP IgM level in TNP-LPS immunized mice, at a dose of 0.1 mg/kg perorally. Conditions: route oral. In a few lines:
as §1

The subject of assay [4] is Mus musculus. The assay is described as follows: Activity was expressed as percent inhibition of anti-TNP IgM level in TNP-LPS immunized mice, at a dose of 1 mg/kg perorally. Conditions: route oral. In short, it runs like this:
as §1

The test system of assay [5] is Mus musculus. The assay is described as follows: Antinephritic activity against Graft-Versus-Host Disease (GVHD) induced (C57BL/6DBA/2) F1 mice at a dose of 32 mg/kg administered perorally. To be noted: route oral. In a few lines:
as §2

In assay [6] the test system is Mus musculus. The assay is described as follows: Inhibition of anti-DNA antibody in autoimmune diseased MRL/I mice at a dose of 3.2 mg/kg administered perorally. Conditions: route oral.
The test system of assay [7] is Mus musculus. The assay is described as follows: Inhibition of histological score (Nephritis in the kidneys) in the autoimmune diseased MRL/l mice at a dose of 0.32 mg/kg administered perorally. Conditions: route oral.
The subject of assay [8] is Mus musculus. The assay can be described thus: Inhibition of anti-DNA antibody in autoimmune diseased MRL/I mice at a dose of 1 mg/kg administered perorally. To be noted: route oral.
The test system of assay [9] is Mus musculus. The assay can be described thus: Inhibition of histological score (Nephritis in the kidneys) in the autoimmune diseased MRL/l mice at a dose of 3.2 mg/Kg administered perorally. To be noted: po.
Assay [10] deals with Mus musculus. The assay can be described thus: Inhibition of anti-DNA antibody in autoimmune diseased MRL/I mice at a dose of 0.32 mg/Kg administered perorally. Conditions: po.
Assay [11] has as its system Mus musculus. The assay can be described thus: Activity was expressed as percent inhibition of anti-TNP IgM level in TNP-LPS immunized mice, at a dose of 100 mg/kg perorally. To be noted: route oral. In short, it runs like this:
as §1

For assay [12], the system named is Mus musculus. The assay can be described thus: Inhibition of histological score (Nephritis in the kidneys) in the autoimmune diseased MRL/l mice at a dose of 1 mg/Kg administered perorally. To be noted: po.
Assay [13] concerns Mus musculus. The assay can be described thus: Activity was expressed as percent inhibition of anti-TNP IgM level in TNP-LPS immunized mice, at a dose of 0.01 mg/kg perorally. Conditions: route oral. In a few lines: as §1

For the molecule `Cc1ccc2c(c1)C(=O)/C(=C(\S)N(C)c1ccccc1)C(=O)N2C`, the inhibition in vivo at 10 mg/kg in the assay on Mus musculus [1] is 20%. Consider `C=CCN(C(=S)c1c(O)c2cc(Cl)ccc2n(C)c1=O)c1ccccc1`, for which the inhibition in vivo at 32 mg/kg in the assay on Mus musculus [2] is 96%.

For `CSc1ccc2c(c1)c(O)c(C(=O)N(C)c1ccccc1)c(=O)n2C`, the inhibition in vivo at 0.1 mg/kg in the assay with Mus musculus [3] was determined as 18%. The inhibition in vivo at 10 mg/kg with Mus musculus [1] amounted to 67%. Moreover, the inhibition in vivo at 1 mg/kg with Mus musculus [4] is 50%. In addition, the inhibition in vivo at 32 mg/kg with Mus musculus [5] was determined as 100%. As to `CN1C(=O)/C(=C(/S)N(C)c2ccc(Br)cc2)C(=O)c2cc(Cl)ccc21`, in the assay with Mus musculus [1], the inhibition in vivo at 10 mg/kg was determined as 50%. The same measure, in the same setting: under `CN1C(=O)/C(=C(/S)N(C)c2ccc(Cl)cc2)C(=O)c2cc(Cl)ccc21` stands 47%. On to `CN1C(=O)/C(=C(/S)N(C)c2ccc(OC(F)(F)F)cc2)C(=O)c2cc(Cl)ccc21`, for which the inhibition in vivo at 10 mg/kg with Mus musculus [1] is 39%. With `CSc1ccc2c(c1)c(O)c(S(=O)(=O)N(C)c1ccccc1)c(=O)n2C`, in the assay on Mus musculus [2], the inhibition in vivo at 32 mg/kg came to 53%. For `Cc1cc(Cl)cc2c1N(C)C(=O)/C(=C(/S)N(C)c1ccccc1)C2=O`, the inhibition in vivo at 10 mg/kg with Mus musculus [1] worked out at 17%. Consider `CN1C(=O)/C(=C(/S)N(C)c2ccc(F)cc2)C(=O)c2cc(Cl)ccc21`, for which the inhibition in vivo at 10 mg/kg in the assay with Mus musculus [1] amounted to 54%. As for `CSc1ccc2c(c1)c(O)c(C(=S)N(C)c1ccccc1)c(=O)n2C`, the inhibition in vivo at 10 mg/kg in the assay on Mus musculus [1] was 32%. The inhibition in vivo at 32 mg/kg in the assay with Mus musculus [2] was 99%. As to `Cc1ccc(N(C)/C(S)=C2/C(=O)c3cc(Cl)ccc3N(C)C2=O)cc1`, the inhibition in vivo at 10 mg/kg in the assay with Mus musculus [1] came to 23%. For `CN1C(=O)/C(=C(/S)N(C)c2ccccc2)C(=O)c2cc(OC(F)(F)F)ccc21`, the inhibition in vivo at 10 mg/kg in the assay on Mus musculus [1] worked out at 19%. Consider `CN1C(=O)/C(=C(/S)N(C)c2ccccc2)C(=O)c2ccc(Cl)cc21`, for which the inhibition in vivo at 32 mg/kg in the assay on Mus musculus [2] is -23%. On the same count and under the same terms, next, `CSc1ccc2c(c1)c(=O)c(C(=S)N(C)c1ccccc1)c(S)n2C`: 37%. Regarding `CN1C(=O)/C(=C(/S)N(C)c2cccc(Cl)c2)C(=O)c2cc(Cl)ccc21`, the inhibition in vivo at 10 mg/kg with Mus musculus [1] was determined as 63%. The same measure, in the same setting: under `Cn1c(=O)c(C(=S)N(c2ccccc2)C(C)(C)C)c(O)c2cc(Cl)ccc21` stands 11%; under `COCCCN(/C(S)=C1/C(=O)c2cc(Cl)ccc2N(C)C1=O)c1ccccc1`, 31%; under `Cn1c(=O)c(/C(S)=N/c2ccccc2)c(O)c2cc(Cl)ccc21`, 38%.

`COc1ccc(N(C)/C(S)=C2/C(=O)c3cc(Cl)ccc3N(C)C2=O)cc1`: the inhibition in vivo at 10 mg/kg with Mus musculus [1] was found to be 45%. Besides, in the assay with Mus musculus [2], the inhibition in vivo at 32 mg/kg was found to be 97%. For `COc1ccc2c(c1)c(O)c(C(=S)N(C)c1ccccc1)c(=O)n2C`, the inhibition in vivo at 10 mg/kg in the assay with Mus musculus [1] is 31%. Moreover, the inhibition in vivo at 32 mg/kg in the assay on Mus musculus [2] came to 99%. As to `CN1C(=O)/C(=C(/S)N(C)c2ccccc2)C(=O)c2cc(-n3cccc3)ccc21`, in the assay with Mus musculus [1], the inhibition in vivo at 10 mg/kg was -10%.

Regarding `CN1C(=O)/C(=C(/S)N(C)c2ccc(F)c(F)c2)C(=O)c2cc(Cl)ccc21`, the inhibition in vivo at 10 mg/kg in the assay with Mus musculus [1] is 62%. Take `CN1C(=O)/C(=C(/S)N(C)c2cccs2)C(=O)c2cc(Cl)ccc21`: the inhibition in vivo at 10 mg/kg in the assay on Mus musculus [1] stood at 19%. Regarding `CN1C(=O)/C(=C(/S)N(C)c2ccccc2)C(=O)c2ccccc21`, in the assay with Mus musculus [2], the inhibition in vivo at 32 mg/kg amounted to 85%. On to `CSc1ccc(N(C)C(=O)c2c(O)c3cc(SC)ccc3n(C)c2=O)cc1`, for which the inhibition in vivo at 32 mg/kg in the assay on Mus musculus [2] was determined as 87%.

As for `CS/C(=N\c1ccccc1)c1c(O)c2cc(SC)ccc2n(C)c1=O`, the inhibition in vivo at 32 mg/kg in the assay with Mus musculus [2] is 84%.

On to `COc1cccc(N(C)/C(S)=C2/C(=O)c3cc(Cl)ccc3N(C)C2=O)c1`, for which the inhibition in vivo at 10 mg/kg in the assay on Mus musculus [1] came out at 30%. Also, the inhibition in vivo at 32 mg/kg in the assay with Mus musculus [2] amounted to 74%. For the molecule `CN1C(=O)/C(=C(/S)N(C)c2cccc(C(F)(F)F)c2)C(=O)c2cc(Cl)ccc21`, in the assay with Mus musculus [1], the inhibition in vivo at 10 mg/kg worked out at 29%. Turning to `CN1C(=O)/C(=C(/S)N(C)c2ccccc2)C(=O)c2cc(Br)ccc21`, the inhibition in vivo at 10 mg/kg in the assay on Mus musculus [1] was found to be 56%. Moreover, the inhibition in vivo at 32 mg/kg in the assay on Mus musculus [2] was 98%. Consider `CN1C(=O)/C(=C(/S)N(C)c2ccccc2)C(=O)c2cc(Cl)ccc21`, for which the inhibition in vivo at 3.2 mg/kg with Mus musculus [6] came to 83%; in the assay on Mus musculus [9], 85%. Also, the inhibition in vivo at 0.32 mg/kg was determined as 67% in the assay with Mus musculus [7] and 52% in the assay with Mus musculus [10]. In addition, the values for the inhibition in vivo at 1 mg/kg in the assay with Mus musculus [8], in the assay with Mus musculus [12] and in the assay on Mus musculus [4] were 73%, 85% and 33%, respectively. The inhibition in vivo at 0.1 mg/kg in the assay with Mus musculus [3] worked out at 22%. For the same molecule, the inhibition in vivo at 100 mg/kg with Mus musculus [11] came out at 77%. Besides, the inhibition in vivo at 0.01 mg/kg in the assay with Mus musculus [13] was -3%. Also, the inhibition in vivo at 10 mg/kg in the assay on Mus musculus [1] was 64%. For the same molecule, the inhibition in vivo at 32 mg/kg in the assay with Mus musculus [2] is 100%.

On to `CSCCN(C(=O)c1c(O)c2cc(SC)ccc2n(C)c1=O)c1ccccc1`, for which, in the assay on Mus musculus [2], the inhibition in vivo at 32 mg/kg came to 65%. With `CSc1ccc2c(c1)c(=O)c(C(=O)N(C)c1ccccc1)c(S)n2C`, the inhibition in vivo at 32 mg/kg in the assay with Mus musculus [2] worked out at 96%. For the molecule `CN(C(=O)c1c(O)c2ccccc2n(C)c1=O)c1ccccc1` [ROQUINIMEX], in the assay on Mus musculus [11], the inhibition in vivo at 100 mg/kg came out at 49%. For the same molecule, the inhibition in vivo at 10 mg/kg with Mus musculus [1] came to 41%. The inhibition in vivo at 1 mg/kg in the assay with Mus musculus [4] was found to be 13%.
